Compounds with a hit are over-represented: about 9.6% of the library has one in this group of screens.
HCT116 PTEN-null: growth suppressors of cells with PTEN tumor suppressor deletion; viability, % at 10 µM; HCT116 PTEN-null viability, CellTiter-Glo, 60 h; hits give low values; hit rate 1.2% among 140,000;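 active = viability at or below a set limit, 4 SD under the median of all tested compounds, cut at about 3.7% in these data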;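 note: PTEN knockout HCT116 line with beta catenin targeted HCT116 as companion control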
TNAP act hi DEA: activators of human TNAP at high phosphate acceptor concentration; P05186; purified TNAP, CDP-star luminescence, 1 M DEA, 30 min; hits give high values; 0 = EDTA background, 1 = DMSO-only activity; AID 1136; activation factor at 20 µM; 200,000 tested, under 10 active;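 active = activation factor at least 2 at 20 µM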
Target sequence (P05186 whole entry, looked up): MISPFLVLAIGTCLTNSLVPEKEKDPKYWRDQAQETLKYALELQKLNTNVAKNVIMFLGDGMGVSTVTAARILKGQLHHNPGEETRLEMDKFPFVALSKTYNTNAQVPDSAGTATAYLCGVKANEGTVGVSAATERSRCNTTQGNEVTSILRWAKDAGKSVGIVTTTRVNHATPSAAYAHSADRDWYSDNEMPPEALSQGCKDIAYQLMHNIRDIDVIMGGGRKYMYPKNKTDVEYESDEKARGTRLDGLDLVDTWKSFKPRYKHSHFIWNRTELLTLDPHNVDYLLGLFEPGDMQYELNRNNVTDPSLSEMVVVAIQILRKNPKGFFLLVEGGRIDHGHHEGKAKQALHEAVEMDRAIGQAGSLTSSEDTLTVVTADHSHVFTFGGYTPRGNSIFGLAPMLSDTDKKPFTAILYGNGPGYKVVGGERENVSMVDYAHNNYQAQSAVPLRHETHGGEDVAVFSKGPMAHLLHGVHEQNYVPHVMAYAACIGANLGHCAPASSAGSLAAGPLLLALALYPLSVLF
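system = human TNAP | amount = enzyme diluted 1/800 final | reagent = 100 µM CDP-star substrate | signal = luminescent substrate turnover signal | dosing = one dose, 20 µM | benchmarks = EDTA negative control, DMSO positive control | measure = activation factor | timing = 30 min reaction, room temperature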
TNAP inh noacc: blocks human TNAP activity with no phosphate acceptor present. inhibition, % at 20 µM. P05186. AID 1012. hit rate 0.26% among 200,000. purified TNAP, CDP-star luminescence, 30 min;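 active = tissue-nonspecific alkaline phosphatase inhibition above about 50% at 20 µM in the single-dose screen, limit read from the data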;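 note: 0% = DMSO negative control and 100% = EDTA positive control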
HCT116 bCat-KO: beta-catenin-lacking colon tumor cell growth suppression | HCT116 beta-catenin knockout viability, CellTiter-Glo, 60 h; hits give low values | viability, % at 10 µM | hit rate 1.5% among 140,000;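 active = viability at or under a set limit, the compound median less 4 SD, cut at about 6% in these data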;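 note: 0% = Hyamine 1622 control at 20 µM and 100% = untreated cell control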
L major viab: reduces viability of Leishmania major promastigotes | hit rate 9% among 200,000 | inhibition, % at 10 µM | resazurin fluorescence viability; in the data active = inhibition above about 50%;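 note: promastigotes grown with compound for 44 hours at 28 °C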
TNAP inh hi DEA: TNAP (human) inhibition, high acceptor; P05186; purified TNAP, CDP-star luminescence, 1 M DEA; inhibition, % at 20 µM; hit rate 0.03% among 200,000; AID 1135;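 active = over 50% inhibition of tissue-nonspecific alkaline phosphatase at 20 µM in the single-dose screen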;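 note: plate controls were DMSO wells for no effect and EDTA-quenched wells as full inhibition for full effect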
* hit, by the source's call; . = no result shown.

SMILES	HCT116 PTEN-null	TNAP act hi DEA	TNAP inh noacc	HCT116 bCat-KO	L major viab	TNAP inh hi DEA
COc1ccc(C(=O)CSc2n[nH]c(-c3ccncc3)n2)cc1[N+](=O)[O-]	102	1	15	96	56*	-5
O=C(c1sc2cc(F)ccc2c1Cl)N1CCN(c2ccccc2)CC1	77	1	-11	94	-2	1
C=CCOc1ccc(CNCCc2ccc(S(N)(=O)=O)cc2)cc1	.	1	-11	.	27	-2
C=C(C)C1CC=C(C)/C(=N/NC(=O)c2ccc(NC(=O)CCC)cc2)C1 (stereo unspecified)	103	1.1	-11	99	100*	-6
O=C(NNC(=S)NC(=O)c1sc2ccccc2c1Cl)c1ccc(Cl)cc1	64	1	-68	59	-4	2
Cc1onc(-c2ccccc2)c1C(=O)N/N=C/c1cc2c(cc1Br)OCO2	79	1	3	85	100*	1
CC(C)CCNC(=O)CNC(=S)N(Cc1ccccc1)Cc1cccnc1	93	1	2	86	32	-2
CC1CN(C2CCN(S(=O)(=O)c3ccc(F)cc3)CC2)CC(C)O1 (stereo unspecified)	104	1	-3	96	91*	0
Cc1ccc(CSCc2nnc(SCC(=O)N3CCN(c4ccccc4)CC3)n2C)cc1	59	1.1	-14	61	-1	-9
Cc1ccc(NC(=O)C(=O)NCCN2CCN(S(=O)(=O)c3ccccc3)CC2)cc1C	.	1.1	-12	.	-3	-6
CC(O)C(C(=O)OCc1ccc([N+](=O)[O-])cc1)N1C(=O)c2ccccc2C1=O (stereo unspecified)	94	1	-5	84	-2	-2
CCOc1ccc(C(=O)N2CCN(Cc3ccccc3)CC2)cc1	108	1	0	96	-3	5
NNC(=O)c1cc(O)c(O)c(O)c1	.	0.8	58*	.	-4	15
CCN(CC)S(=O)(=O)c1cccc(C(=O)N[C@@H](C)c2nc3ccccc3[nH]2)c1	.	1	-3	.	2	-1
CN1CCN(Cc2nc3ccccc3c(=O)n2CC#N)CC1	.	1.1	-9	.	-2	-5
COC(=O)[C@@]1(Cc2ccc(F)cc2)[C@H]2c3cc(C(=O)N(C)C)n(CCc4ccc(OC)c(Br)c4)c3C[C@H]2CN1C(=O)c1ccccc1	14	1	-5	14	45	-4
CCOC(=O)c1c(NC(=O)C2COc3ccccc3O2)sc(C(C)=O)c1C (stereo unspecified)	63	1	-2	67	4	0
O=C(/C=C/c1ccccc1)NC(NC(=S)Nc1cccc(Cl)c1)C(Cl)(Cl)Cl (stereo unspecified)	2.9*	1	-3	10	39	-2
O=C(c1ccc2c(c1)N(Cc1cccc(Cl)c1)C(=O)c1ccccc1S2(=O)=O)N1CCN(c2ccccn2)CC1	.	1.1	-12	.	98*	-6
O=C(CN1CCCCCC1=O)N1CCN(S(=O)(=O)c2cccs2)CC1	.	1.1	-15	.	-1	-5
CCn1nc(C)c(CNC(=O)Nc2ccc3c(c2)OCO3)c1C	.	1	-7	.	-4	0
CCOC(=O)C1=C(C)C2C3C(=O)N(c4ccc(C)cc4C)C(=O)C3C1(C)C1C(=O)N(c3ccc(C)cc3C)C(=O)C21 (stereo unspecified)	79	1.1	-9	80	74*	-8
CCN(CC)CCOCCOc1cc(C)c(Cl)c(C)c1	73	1.1	-14	76	99*	-6
O=C(Nc1nc2ccc(SC(F)F)cc2s1)c1ccc2c(c1)S(=O)(=O)c1ccccc1C2=O	50	0.8	-5	64	86*	20
CCC(C)NCC(=O)Nc1cc(S(=O)(=O)N(CC)c2ccccc2)ccc1Cl (stereo unspecified)	82	1	-19	71	64*	-1
SMILES	HCT116 PTEN-null	TNAP act hi DEA	TNAP inh noacc	HCT116 bCat-KO	L major viab	TNAP inh hi DEA
CCCOc1c(Br)cc(C2C3=C(CCCC3=O)N(C)C3=C2C(=O)CCC3)cc1OC	95	1	-10	97	97*	-2
Cc1cc(NC(=O)CCC(=O)N(Cc2cccs2)C(C(=O)NC2CCCC2)c2cccnc2)no1 (stereo unspecified)	98	1.1	-13	86	-5	-8
CCOc1cc(CNC2CCCC2)c(Cl)cc1OCC(=O)Nc1ccccc1	.	1	-15	.	89*	-5
CC1CCC(C(C)C)C(OCC(O)CN2CCN(Cc3ccccc3)CC2)C1 (stereo unspecified)	46	1.1	-5	39	93*	-6
COc1cc2c(cc1OC)C(c1cccs1)N(C(=O)C(C)C)CC2 (stereo unspecified)	94	1	-1	98	73*	-1
CCOC(=O)CNC(=O)c1c(C)nn(C)c1Cl	.	1	-8	.	-8	0
CCCCN(CCCC)CCCNC(=O)c1ccc2nc(-c3ccccc3NC(C)=O)c(=O)[nH]c2c1	.	1	-12	.	-3	1
Cc1cc(NCCCN2CCOCC2)n2nc(C)c(-c3ccc(F)cc3)c2n1	67	1	-2	70	91*	2
O=C(CN1CCOCC1)Nc1ccc(N2CCN(c3ccccc3)CC2)c(F)c1	.	1	-5	.	-12	-3
O=C(CSc1ncn[nH]1)N1N=C2/C(=C/c3ccccc3)CCCC2C1c1ccccc1 (stereo unspecified)	56	1	-30	70	6	2
COc1ccc(/C=C/c2nc(N)nc(-c3ccccc3O)n2)cc1OC	33	1	-34	47	93*	-4
O=C(CCCN1C(=O)c2ccccc2C1=O)Nc1cccc(S(=O)(=O)NC2=NCCC2)c1	.	1	-10	.	-6	-1
Nc1c2c(nc3sc4c(c13)CCCC4)CCCCCC2	28	1.1	-31	26	55*	-7
COc1cccc(C(=O)Nc2nc3ccccc3[nH]2)c1	81	1	-11	75	29	-2
O=C(c1ccc(-c2ccccc2)cc1)C1CCCN(C(=O)Cn2cncn2)C1 (stereo unspecified)	.	1	1	.	4	-2
COc1ccc(/C=N/NC(=O)c2ccc(N(C)S(=O)(=O)c3ccccc3)cc2)cc1OC	88	1	4	95	67*	1
Cc1ccccc1-n1nc(C)c2cc(C(=O)NCc3cccnc3)sc21	69	1	2	57	69*	1
O=C(NCCCN1CCN(c2cccc(Cl)c2)CC1)C1(S(=O)(=O)c2ccc(Cl)cc2)CC1	71	1.1	0	72	100*	-5
Cc1n[nH]c(C)c1N1C(=O)c2cccc3c(Br)ccc(c23)C1=O	57	1	0	4.8*	6	-4
CN(C)S(=O)(=O)c1ccc(N2CCCC2)c(C(=O)Nc2nc(-c3ccc(F)cc3)cs2)c1	95	1	-14	81	98*	2
O=C(O)/C=C/c1ccc(O)c(O)c1	72	1	55*	59	-5	-4
O=C1/C(=C/c2cccnc2)Oc2cc(OS(=O)(=O)c3ccccc3)ccc21	71	1	-7	81	57*	3
CCOc1ccc2nc(SCC(=O)Nc3ccc4c(c3)OCCO4)[nH]c2c1	99	1.1	-13	100	97*	-6
O=C(NNC(=O)c1cc(-c2ccccc2)n(-c2ccccc2)n1)c1cccc([N+](=O)[O-])c1	93	1	-102	94	1	-2
Cc1ccc(NC(=O)C2(c3ccccc3)CCOCC2)c([N+](=O)[O-])c1	98	1	-17	86	-5	2

High-throughput results (PubChem)
